Results as given in ChEMBL document CHEMBL1136983, “Synthesis, cleavage, and antifungal activity of a number of novel, water-soluble ester prodrugs of antifungal triazole CS-758” (Bioorg Med Chem Lett, 2009).
The source made the active and inactive calls. The calls are words filed in the database; no cut-off is given here.

How the values were obtained:
Liver microsomes [1] = assay: Metabolic stability in human liver microsomes assessed as formation of (2R,3R)-3-((2R,5r)-2-((1E,3E)-4-(4-cyano-2-fluorophenyl)buta-1,3-dienyl)-1,3-dioxan-5-ylthio)-2-(2,4-difluorophenyl)-1-(1H-1,2,4-triazol-1-yl)butan-2-yl 2-hydroxyacetate after 30 mins; assay type: ADME, Microsome; conditions: 0.5 h
Liver microsomes [2] = assay: Metabolic stability in human liver microsomes assessed as formation of (2R,3R)-3-((2R,5r)-2-((1E,3E)-4-(4-cyano-2-fluorophenyl)buta-1,3-dienyl)-1,3-dioxan-5-ylthio)-2-(2,4-difluorophenyl)-1-(1H-1,2,4-triazol-1-yl)butan-2-yl 2-hydroxyacetate after 120 mins; assay type: ADME, Microsome; conditions: 2 h
[3] = Solubility in water; assay type: physicochemical
[4] = Bioavailability in rat at 2 mg/kg, iv; assay type: ADME, organism-based; conditions: in vivo
Outline: (§1)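 Rats received a single iv dose of prodrug at 2 mg/kg, and plasma CS-758 was followed over time (average of three rats). Bioavailability (%) = AUC of CS-758 after iv prodrug / AUC of CS-758 after iv CS-758 dissolved in polyethylene glycol solution × 100.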

Rattus norvegicus = assay: Half life in rat assessed as CS-758 elimination at 2 mg/kg, iv; assay type: ADME, organism-based; set-up: dose 2 mg/kg, route intravenous; conditions: in vivo; outline: as §1
Candida albicans = assay: Antifungal activity against Candida albicans SANK 51486 infected in mouse at 0.2 to 20 mg/kg, iv administered 2 hrs post infection measured after 24 hrs; assay type: functional, organism-based
Outline: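 Mouse systemic Candida albicans infection, challenge 4.2 × 10⁵ CFU/mouse. Single dose 2 h after challenge, at 0.2, 2 or 20 mg/kg, vehicle controls. Kidney viable cell counts taken at 24 h. Mean + S.E., n = 8 per group, significance at p<0.05 and p<0.001.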

[5] = Cmax in rat at 2 mg/kg, iv; assay type: ADME, organism-based; set-up: dose 2 mg/kg, route intravenous; conditions: in vivo; outline: as §1

C[C@@H](S[C@H]1CO[C@H](/C=C/C=C/c2ccc(C#N)cc2F)OC1)[C@@](Cn1cncn1)(OC(=O)COP(=O)([O-])O)c1ccc(F)cc1F.[Na+]
Activity (Liver microsomes [1]): Active | Activity (Liver microsomes [2]): Active | solubility [3]: > 10000 µg/mL

C[C@@H](S[C@H]1CO[C@H](/C=C/C=C/c2ccc(C#N)cc2F)OC1)[C@@](Cn1cncn1)(OC(=O)CO)c1ccc(F)cc1F
solubility [3]: < 1000 µg/mL

C[C@@H](S[C@H]1CO[C@H](/C=C/C=C/c2ccc(C#N)cc2F)OC1)[C@@](Cn1cncn1)(OC(=O)C[N+](C)(C)C)c1ccc(F)cc1F.[Cl-]
solubility [3]: > 10000 µg/mL | bioavailability [4]: 3.3%

C[C@@H](S[C@H]1CO[C@H](/C=C/C=C/c2ccc(C#N)cc2F)OC1)[C@@](Cn1cncn1)(OC(=O)CCN)c1ccc(F)cc1F
solubility [3]: < 1000 µg/mL

C[C@@H](S[C@H]1CO[C@H](/C=C/C=C/c2ccc(C#N)cc2F)OC1)[C@@](Cn1cncn1)(OC(=O)CN(C)C)c1ccc(F)cc1F
solubility [3]: < 1000 µg/mL

C[C@@H](S[C@H]1CO[C@H](/C=C/C=C/c2ccc(C#N)cc2F)OC1)[C@@](Cn1cncn1)(OP(=O)([O-])O)c1ccc(F)cc1F.[Na+]
t1/2 (Rattus norvegicus): 5.7 h | solubility [3]: > 30000 µg/mL | Activity (Candida albicans): Active

C[C@@H](S[C@H]1CO[C@H](/C=C/C=C/c2ccc(C#N)cc2F)OC1)[C@@](Cn1cncn1)(OC(=O)COC(=O)CCC(=O)[O-])c1ccc(F)cc1F.[Na+]
Activity (Liver microsomes [1]): Active | Activity (Liver microsomes [2]): Active | solubility [3]: > 10000 µg/mL

C[C@@H](S[C@H]1CO[C@H](/C=C/C=C/c2ccc(C#N)cc2F)OC1)[C@](O)(Cn1cncn1)c1ccc(F)cc1F [EMBECONAZOLE]
Cmax [5]: 1300 ng/mL | bioavailability [4]: 3.3%

C[C@@H](S[C@H]1CO[C@H](/C=C/C=C/c2ccc(C#N)cc2F)OC1)[C@@](Cn1cncn1)(OC(=O)CN)c1ccc(F)cc1F
solubility [3]: < 1000 µg/mL
